Assay results as given in ChEMBL document CHEMBL1157306, “Capisterones A and B, which enhance fluconazole activity in Saccharomyces cerevisiae, from the marine green alga Penicillus capitatus” (J Nat Prod, 2006).
pIC50: −log10 of the molar value. Calls of active or inactive are those of the source. The calls are words filed in the database; no cut-off is given here.

Experiments:
Saccharomyces cerevisiae [1] = assay: Potentiation of fluconazole-induced antifungal activity against Saccharomyces cerevisiae DSY 415 overexpressing Candida albicans CDR1 assessed as fractional inhibitory concentration at 12.8 uM; format: functional
Procedure, shortened: (§1)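 Fluconazole dose-response curves were run alone and with a fixed concentration of second agent (22.5, 6.0 or 12.8 μM). Strains were S. cerevisiae null pump DSY 390 and DSY 415 overexpressing C. albicans CDR1 or MDR1. Growth inhibition was the read-out, and the fractional inhibitory concentration was derived from it.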

Saccharomyces cerevisiae [2] = assay: Potentiation of fluconazole-induced antifungal activity against null pump Saccharomyces cerevisiae DSY 390 assessed as fractional inhibitory concentration at 12.8 uM; format: functional; procedure, shortened: as §1
Saccharomyces cerevisiae [3] = assay: Potentiation of fluconazole-induced antifungal activity against Saccharomyces cerevisiae DSY 415 overexpressing Candida albicans MDR1 assessed as fractional inhibitory concentration at 12.8 uM; format: functional; procedure, shortened: as §1
Pichia kudriavzevii = assay: Antifungal activity against Candida krusei; format: functional, organism-based
Cryptococcus neoformans = assay: Antifungal activity against Cryptococcus neoformans; format: functional, organism-based
Aspergillus fumigatus = assay: Antifungal activity against Aspergillus fumigatus; format: functional, organism-based
Saccharomyces cerevisiae [4] = assay: Potentiation of fluconazole-induced antifungal activity against Saccharomyces cerevisiae DSY 415 overexpressing Candida albicans MDR1 assessed as fractional inhibitory concentration at 22.5 uM; format: functional; procedure, shortened: as §1
BT-549 = assay: Cytotoxicity against human BT549 cells; format: functional, cell-based
Procedure, shortened: (§2)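 Human cancer cell lines (KB, SK-MEL, BT-549, SK-OV-3) tested alongside non-cancerous Vero cells, with test agent concentrations up to 35 μM.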

Nakaseomyces glabratus = assay: Antifungal activity against Candida glabrata; format: functional, organism-based
Saccharomyces cerevisiae [5] = assay: Antifungal activity against Saccharomyces cerevisiae DSY 415 overexpressing Candida albicans MDR1; format: functional, organism-based
Procedure, shortened: (§3)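 Growth inhibition of S. cerevisiae strains with efflux pumps overexpressed (CDR1 or MDR1, DSY 415) or no pump (DSY 390) was measured across a dose range of test agent alone. IC50 was read from the dose-response curves.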

Candida albicans = assay: Antifungal activity against Candida albicans; format: functional, organism-based
SK-MEL = assay: Cytotoxicity against human SK-MEL cells; format: functional, cell-based; procedure, shortened: as §2
SK-OV-3 = assay: Cytotoxicity against human SKOV3 cells; format: functional, cell-based; procedure, shortened: as §2
Saccharomyces cerevisiae [6] = assay: Antifungal activity against null pump Saccharomyces cerevisiae DSY 390 at 67.4 uM; format: functional, organism-based
Saccharomyces cerevisiae [7] = assay: Potentiation of fluconazole-induced antifungal activity against Saccharomyces cerevisiae DSY 415 overexpressing Candida albicans CDR1 assessed as fractional inhibitory concentration at 22.5 uM; format: functional; procedure, shortened: as §1
Saccharomyces cerevisiae [8] = assay: Antifungal activity against Saccharomyces cerevisiae DSY 415 overexpressing Candida albicans CDR1 at 12.8 uM; format: functional, organism-based
Saccharomyces cerevisiae [9] = assay: Antifungal activity against Saccharomyces cerevisiae DSY 415 overexpressing Candida albicans CDR1; format: functional, organism-based; procedure, shortened: as §3
Saccharomyces cerevisiae [10] = assay: Antifungal activity against Saccharomyces cerevisiae DSY 415 overexpressing Candida albicans MDR1 at 67.4 uM; format: functional, organism-based
Saccharomyces cerevisiae [11] = assay: Potentiation of fluconazole-induced antifungal activity against null pump Saccharomyces cerevisiae DSY 390 assessed as fractional inhibitory concentration at 22.5 uM; format: functional
Procedure, shortened: (§4)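 Pump-null S. cerevisiae DSY 390 was run in parallel with strains overexpressing C. albicans CDR1 or MDR1 efflux pumps. Growth-inhibition dose-response curves were recorded for fluconazole alone and for fluconazole with a fixed modulator concentration (22.5 or 6.0 μM). The interaction was expressed as a fractional inhibitory concentration (FIC) index.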

Vero = assay: Cytotoxicity against african green monkey Vero cells up to 35 uM; format: cell-based; settings: chlorocebus sabaeus
Saccharomyces cerevisiae [12] = assay: Antifungal activity against Saccharomyces cerevisiae DSY 415 overexpressing Candida albicans MDR1 at 12.8 uM; format: functional, organism-based
Saccharomyces cerevisiae [13] = assay: Antifungal activity against null pump Saccharomyces cerevisiae DSY 390; format: functional, organism-based; procedure, shortened: as §3
KB = assay: Cytotoxicity against human KB cells; format: functional, cell-based; procedure, shortened: as §2
Saccharomyces cerevisiae [14] = assay: Antifungal activity against null pump Saccharomyces cerevisiae DSY 390 at 12.8 uM; format: functional, organism-based
Saccharomyces cerevisiae [15] = assay: Antifungal activity against Saccharomyces cerevisiae DSY 415 overexpressing Candida albicans CDR1 at 67.4 uM; format: functional, organism-based
Saccharomyces cerevisiae [16] = assay: Potentiation of fluconazole-induced antifungal activity against null pump Saccharomyces cerevisiae DSY 390 assessed as fractional inhibitory concentration at 6.03 uM; format: functional; procedure, shortened: as §4
Saccharomyces cerevisiae [17] = assay: Potentiation of fluconazole-induced antifungal activity against Saccharomyces cerevisiae DSY 415 overexpressing Candida albicans MDR1 assessed as fractional inhibitory concentration at 6.03 uM; format: functional; procedure, shortened: as §1
Saccharomyces cerevisiae [18] = assay: Potentiation of fluconazole-induced antifungal activity against Saccharomyces cerevisiae DSY 415 overexpressing Candida albicans CDR1 assessed as fractional inhibitory concentration at 6.03 uM; format: functional; procedure, shortened: as §1

SMILES: CC(C)[C@@H]1OC(=O)[C@@H](Cc2ccccc2)N(C)C(=O)[C@H](C(C)C)OC(=O)[C@@H](Cc2ccccc2)N(C)C(=O)[C@H](C(C)C)OC(=O)[C@@H](Cc2ccccc2)N(C)C1=O [BEAUVERICIN]
- FIC50 (Saccharomyces cerevisiae [1]): 0.05
- FIC50 (Saccharomyces cerevisiae [2]): 2.67
- FIC50 (Saccharomyces cerevisiae [3]): 2

SMILES: CC(=O)OC[C@@]1(COS(=O)(=O)O)C(=O)CC[C@]23C[C@]24CC[C@]2(C)[C@@H]([C@H](C)CC(=O)CC(C)C)CC[C@@]2(C)[C@@H]4CC[C@@H]13 [CAPISTERONE A]
- Activity (Pichia kudriavzevii): inactive
- Activity (Cryptococcus neoformans): inactive
- Activity (Aspergillus fumigatus): inactive
- FIC50 (Saccharomyces cerevisiae [4]): 0.08
- Activity (BT-549): inactive
- Activity (Nakaseomyces glabratus): inactive
- pIC50 (Saccharomyces cerevisiae [5]): < 4.17
- Activity (Candida albicans): inactive
- Activity (SK-MEL): inactive
- Activity (SK-OV-3): inactive
- Activity (Saccharomyces cerevisiae [6]): inactive
- FIC50 (Saccharomyces cerevisiae [7]): 0.33
- Activity (Saccharomyces cerevisiae [8]): inactive
- pIC50 (Saccharomyces cerevisiae [9]): < 4.17
- Activity (Saccharomyces cerevisiae [10]): inactive
- FIC50 (Saccharomyces cerevisiae [11]): 0.55
- Activity (Vero): Not Active
- Activity (Saccharomyces cerevisiae [12]): inactive
- pIC50 (Saccharomyces cerevisiae [13]): < 4.17
- Activity (KB): inactive
- Activity (Saccharomyces cerevisiae [14]): inactive
- Activity (Saccharomyces cerevisiae [15]): inactive

SMILES: CC(C)CC(=O)C[C@@H](C)[C@H]1CC[C@@]2(C)[C@@H]3CC[C@H]4[C@](CO)(COS(=O)(=O)O)C(=O)CC[C@@]45C[C@@]35CC[C@]12C [CAPISTERONE B]
- Activity (Pichia kudriavzevii): inactive
- Activity (Cryptococcus neoformans): inactive
- Activity (Aspergillus fumigatus): inactive
- Activity (BT-549): inactive
- Activity (Nakaseomyces glabratus): inactive
- pIC50 (Saccharomyces cerevisiae [5]): 5.15
- Activity (Candida albicans): inactive
- Activity (SK-MEL): inactive
- Activity (SK-OV-3): inactive
- pIC50 (Saccharomyces cerevisiae [9]): 5.15
- FIC50 (Saccharomyces cerevisiae [16]): 0.5
- Activity (Vero): Not Active
- pIC50 (Saccharomyces cerevisiae [13]): 5.15
- Activity (KB): inactive
- FIC50 (Saccharomyces cerevisiae [17]): 0.15
- FIC50 (Saccharomyces cerevisiae [18]): 0.33
